Laboratory results from ChEMBL document CHEMBL1129360, “Carbocyclic nucleosides as inhibitors of human tumor necrosis factor-alpha production: effects of the stereoisomers of (3-hydroxycyclopentyl)adenines” (J Med Chem, 1996).

Experiments:
Mus musculus [1] = assay: D-galactosamine sensitized mice were given 3 times the LD100 dose of LPS (100 mg/kg IP in PBS); format: functional
How it was run: (§1)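 Female CF1 mice were fasted overnight, then given compound at 100 mg/kg ip in PBS 1 h before an ip challenge of D-galactosamine (20 mg) plus S. enteritidis LPS (15-250 ng). The LPS LD100 was set for each shipment of mice, and the challenge was at LD100 or 3× LD100. Mice were refed after challenge and survival was scored at 8 h. PBS vehicle served as control.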

Mus musculus [2] = assay: Protective effects against lethal injections of D-galactosamine sensitized Lipopolysaccharide challenged (LD100) CF1 mice (100 mg/kg IP in PBS); format: functional; how it was run: as §1
Homo sapiens [3] = organism: Homo sapiens; assay: in vitro inhibitory activity was measured against interleukin-1-beta (IL1-beta) production; format: functional
How it was run: (§2)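 Human peripheral blood mononuclear cells from normal volunteers were separated by density gradient. Adherent monocyte/macrophages were kept after 1 h and lifted with RPMI-1640/0.2% EDTA/5% FCS. Compounds in PBS (0.16, 0.8, 4.0, 20.0, 100 µM) were added to the cells 15 min before LPS. Cells were incubated 18 h at 37 °C, 5% CO2. Supernatant TNF-α, IL-1β and IL-6 were measured by specific ELISA, giving IC50.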

Homo sapiens [4] = organism: Homo sapiens; assay: In vitro inhibitory activity was measured against tumor necrosis factor-alpha production; format: functional; how it was run: as §2
Homo sapiens [5] = organism: Homo sapiens; assay: in vitro inhibitory activity was measured against interleukin-6 (IL-6) production; format: functional, organism-based; how it was run: as §2

Nc1ncnc2c1ncn2[C@H]1CC[C@@H](O)C1
Survival (Mus musculus [1]): 0%
Survival (Mus musculus [2]): 88%
IC50 (Homo sapiens [3]): > 100 µM
IC50 (Homo sapiens [4]): 40 µM
IC50 (Homo sapiens [5]): > 100 µM

Nc1ncnc2c1ncn2[C@H]1CC[C@H](O)C1
Survival (Mus musculus [1]): 0%
Survival (Mus musculus [2]): 63%
IC50 (Homo sapiens [3]): > 100 µM
IC50 (Homo sapiens [4]): 16 µM
IC50 (Homo sapiens [5]): > 100 µM

Nc1ncnc2c1ncn2[C@@H]1CC[C@@H](O)C1
Survival (Mus musculus [1]): 100%
Survival (Mus musculus [2]): 100%
IC50 (Homo sapiens [3]): 76 µM
IC50 (Homo sapiens [4]): 9 µM
IC50 (Homo sapiens [5]): > 100 µM

Nc1ncnc2c1ncn2[C@@H]1CC[C@H](O)C1
Survival (Mus musculus [1]): 0%
Survival (Mus musculus [2]): 50%
IC50 (Homo sapiens [3]): > 100 µM
IC50 (Homo sapiens [4]): 18 µM
IC50 (Homo sapiens [5]): > 100 µM

Nc1ncnc2c1ncn2[C@@H]1O[C@H](CO)[C@@H](O)[C@H]1O [ADENOSINE]
Survival (Mus musculus [1]): 0%
Survival (Mus musculus [2]): 0%
IC50 (Homo sapiens [3]): > 100 µM
IC50 (Homo sapiens [4]): 6 µM
IC50 (Homo sapiens [5]): > 100 µM

CC(=O)CCCCn1c(=O)c2c(ncn2C)n(C)c1=O [PENTOXIFYLLINE]
Survival (Mus musculus [1]): 0%
Survival (Mus musculus [2]): 66%
IC50 (Homo sapiens [3]): > 100 µM
IC50 (Homo sapiens [4]): 33 µM
IC50 (Homo sapiens [5]): > 100 µM
